Results taken from publication PMC4168784 (ACS Chemical Biology, 2014).
Read-outs that look alike come from different tables or passages of the source. Square brackets hold non-standard residues; d marks the D form. Peptide text beside a SMILES is read from it. Orn(N5-OH,N5-Ac) = CC(=O)N(O)CCC[C@H](N)C(=O)O

How the values were obtained:
YxeB-S142-6×His [1] = biological target: T1, YxeB-S142-6×His (Bacillus cereus, UniProt Q81IK3, L142S); assay: Fluorescence quenching; type: binding
T1 sequence (Q81IK3 19-306 L142S): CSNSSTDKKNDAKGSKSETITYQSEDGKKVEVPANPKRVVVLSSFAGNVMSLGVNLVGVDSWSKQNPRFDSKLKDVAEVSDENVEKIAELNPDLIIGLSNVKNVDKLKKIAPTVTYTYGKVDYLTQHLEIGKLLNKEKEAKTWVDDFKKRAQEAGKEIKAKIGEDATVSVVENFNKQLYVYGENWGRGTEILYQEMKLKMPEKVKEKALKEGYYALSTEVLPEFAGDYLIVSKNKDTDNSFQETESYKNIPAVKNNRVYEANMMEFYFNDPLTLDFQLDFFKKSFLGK

YxeB-S142-6×His [2] = biological target: T1, YxeB-S142-6×His; assay: Substrate binding assay using RP-HPLC; details: bound = substrate detected in the protein complex analyzed by RP-HPLC
In short: (§1)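 His-tagged protein (2 μM) was bound to Ni-agarose beads in TBS over 2 h at RT. Substrate was added for 10 min at RT: 10 μM metal complex or 20 μM apo-ligand. Pellets were washed twice, then extracted with 20% acetonitrile (Ga complex) or 0.1% TFA for 20 min. C18 RP-HPLC at 220 nm followed, with a 0–25% acetonitrile gradient.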

YxeB-L142-6×His [3] = biological target: T2, YxeB-L142-6×His (Bacillus cereus, UniProt Q81IK3); assay: Substrate binding assay using RP-HPLC; details: bound = substrate detected in the protein complex analyzed by RP-HPLC
T2 sequence (Q81IK3 19-306): T1 sequence (Q81IK3 19-306 L142S)
In short: as §1

YxeB-L142-6×His [4] = biological target: T2, YxeB-L142-6×His; assay: Fluorescence quenching; type: binding
[5] = system: DFO:YxeB-L142-6×His complex; assay: Iron exchange experiment in vitro analysed by RP-HPLC; type: biochemical, Bacillus cereus; details: for metal exchange rate (FO formed): 0.2 nmol/mL added; for FO bound to YxeB (iron transferred to DFO): 0.2 nmol/mL metal–substrate added to YxeB:DFO, 40 min incubation
[6] = Iron exchange experiment without the YxeB protein; details: 0.2 μM AcFO, 4 μM DFO, no protein; up to 24 h
In short: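 No protein was present: 4 μM DFO and 0.2 μM acetylated ferrioxamine (final concentrations) were mixed in TBS at RT. Samples taken at 0 and 5 min and at 1, 3 and 24 h went directly onto C18 RP-HPLC (0.1% TFA/acetonitrile, 0–25% over 50 min, 220 nm).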

[7] = system: DFO:YxeB-S142-6×His complex; assay: Iron exchange experiment in vitro analysed by RP-HPLC; type: biochemical, Bacillus cereus
In short: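 His-tagged YxeB (2 μM), 4 μM DFO and Ni-agarose beads were mixed 2 h at RT in TBS, then given 0.2 μM (final) acetylated ferrioxamine. Pelleted aliquots were washed twice and eluted 20 min in 0.01% TFA. Eluates ran on C18 RP-HPLC (0.1% TFA/acetonitrile, 0–25% over 50 min, 220 nm) to quantify bound ligands.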

TC137 strain [8] = assay: Disc diffusion assay; type: cell-based, Bacillus cereus; details: 10 nmol infused in the disc (supplement: 10 pmol)
In short: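 Sterile filter discs were loaded with 10 nmol siderophore; 6 μL DMSO served as the negative control. Growth was scored around each disc.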

YxeB-S142-6×His [9] = biological target: T1, YxeB-S142-6×His; details: calculated previously; cited from earlier work
[10] = cited from earlier work
TC137 strain [11] = assay: Growth assay in iron-limited minimum medium; type: cell-based, Bacillus cereus; details: 10 or 100 nM siderophore in iron-limited minimum medium
[12] = system: DFO:YxeB-L/S142-6×His complex; assay: ICP exchange or displacement assay, text statements covering both variants; type: biochemical, Bacillus cereus; details: 0.2 μM added; for metal (Ga, Fe, Cr) contained in the YxeB complexes: both YxeB-L142 and -S142 complexes; for amounts of metal transferred after 5 min incubation: both variants; for Ga and Fe transferred to the DFO:YxeB complex: within the 5 min incubation time
In short: (§2)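 2 μM His-tagged YxeB variant, 4 μM DFO and Ni-agarose beads were shaken 2 h at RT in TBS (25 mM Tris-HCl, pH 7.4). Then 0.2 μM (final) Fe-, Ga- or Cr-hydroxamate was added at RT. Pellets collected at 0–30 min were digested overnight in 3.5% nitric acid and measured by ICP with 0.1 ppm Eu internal standard. Results are the mean of three experiments, with standard errors.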

YxeB-L142-6×His [13] = biological target: T2, YxeB-L142-6×His; details: calculated previously; cited from earlier work
[14] = system: DFO:YxeB-S142-6×His complex; assay: Fe-/Ga-/Cr-DFO substrate binding; type: biochemical, Bacillus cereus; details: ICP analysis; for metal exchange rates or displaced substrate rates: 0.2 nmol/mL added, 30 min incubation; for substrates bound to YxeB except DFO: 0.2 nmol/mL metal–substrate added to YxeB:DFO, after 30 min incubation
In short: as §2

[15] = system: DFO:YxeB-L142-6×His complex; assay: Fe-/Ga-/Cr-DFO substrate binding; type: biochemical, Bacillus cereus; details: ICP analysis; for metal exchange rates or displaced substrate rates: 0.2 nmol/mL added, 30 min incubation; for substrates bound to YxeB except DFO: 0.2 nmol/mL metal–substrate added to YxeB:DFO, after 30 min incubation
In short: as §2

[16] = system: wild-type strains, TC128 and TC129; assay: Cr-DFO and Ga-DFO import, metal in cells measured by ICP; type: cell-based, Bacillus cereus; details: 2 μM metal complex added in the culture
In short: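 B. cereus cultures at OD600 0.8–1.3 received 2 μM metal–siderophore complex. Incubation was 120 min for Cr and 80 min for Ga, by which point OD600 was 1.6–2.1. Cell-associated Cr or Ga was then quantified by ICP. Values are the average of two independent experiments, with standard errors.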

[17] = read-out: Kd (nM) by FQ assay, calculated by Hyperquad, SD in parentheses
[18] = read-out: Kd (nM) by FQ assay, calculated using fluorescence quenching data previously described

## CC(=O)NCCCCCN(O)C(=O)CCC(=O)NCCCCCN(O)C(=O)CCC(=O)NCCCCCN(O)C(C)=O [AcDFO]
YxeB-S142-6×His [1]
  Kd: 30.7 nM
YxeB-S142-6×His [2]
  binding assay (HPLC): bound ^d
YxeB-L142-6×His [3]
  binding assay (HPLC): bound ^d

## CC(=O)NCCCCCN(O)C(=O)CCC(=O)NCCCCCN(O)C(=O)CCC(=O)NCCCCCN(O)C(C)=O.[Fe+3] [AcFO]
YxeB-L142-6×His [4]; [17]
  Kd: 25.4 nM
YxeB-S142-6×His [1]; [17]
  Kd: 31.6 nM
[5]; 0.2 μM AcFO added, 8 min
  exchange amount (FO formed) after 8 min incubation: approximately 0.2 μM
[5]; 0.2 μM AcFO, 4 μM DFO, 2 μM YxeB-L142-6×His
  incubation time after which iron exchange with YxeB was complete: 2 min
[5]; RP-HPLC, 0.2 nmol/mL AcFO added, 40 min
  AcDFO bound to YxeB: 0.110 nmol/mL sample
[5]; RP-HPLC, 40 min
  metal exchange rate (FO formed): 77%
[5]; RP-HPLC
  FO bound to YxeB (iron transferred to DFO): 0.153 nmol/mL sample
[5]; RP-HPLC, AcDFO after AcFO addition
  rate of iron-released substrate remaining bound to YxeB: 55%
[6]
  iron exchange between AcFO and DFO without YxeB: did not occur
YxeB-S142-6×His [2]
  binding assay (HPLC): bound ^d
[7]; 0.2 nmol/mL AcFO added
  AcDFO bound to YxeB: 0.089 nmol/mL sample
  metal exchange rate (FO formed): 72%
[7]; 0.2 nmol/mL AcFO added, 10 min incubation
  FO bound to YxeB (iron transferred to DFO): 0.144 nmol/mL sample
[7]; AcDFO after AcFO addition
  rate of iron-released substrate remaining bound to YxeB: 45%
YxeB-L142-6×His [3]
  binding assay (HPLC): bound ^d

## CC(=O)N(O)CCCCCNC(=O)CCC(=O)N(O)CCCCCNC(=O)CCC(=O)N(O)CCCCCN [DFO, desferrioxamine B]
TC137 strain [8]
  growth around a disc containing the siderophore: did not grow
YxeB-S142-6×His [9]
  Kd: 35.9 nM
[10]
  pFe^III: 26.6
TC137 strain [11]
  growth of TC137 compared to wild-type strains TC129 and TC128: delayed

## CC(=O)N(O)CCC[C@@H]1NC(=O)CNC(=O)CNC(=O)CNC(=O)[C@H](CCCN(O)C(C)=O)NC(=O)[C@H](CCCN(O)C(C)=O)NC1=O [DFch, desferrichrome] (cyclo(GGG[Orn(N5-OH,N5-Ac)][Orn(N5-OH,N5-Ac)][Orn(N5-OH,N5-Ac)]))
YxeB-L142-6×His [4]
  Kd: 104 nM
YxeB-S142-6×His [1]
  Kd: 23 nM
YxeB-S142-6×His [2]
  binding assay (HPLC): bound ^d
TC137 strain [8]
  growth around a disc containing the siderophore: did not grow
YxeB-L142-6×His [3]
  binding assay (HPLC): bound ^d
TC137 strain [11]
  growth of TC137 compared to wild-type strains TC129 and TC128: delayed

## CC(=O)N([O-])CCCCCNC(=O)CCC(=O)N([O-])CCCCCNC(=O)CCC(=O)N([O-])CCCCCN.[Fe+3] [FO, ferrioxamine B]
[12]
  metal (Ga, Fe, Cr) contained in the YxeB complexes: > 0.15 nmol/mL reaction solution
  amounts of metal transferred after 5 min incubation: 0.14–0.18 nmol/mL reaction solution
  Ga and Fe transferred to the DFO:YxeB complex: > 70%
YxeB-L142-6×His [13]
  Kd: 38.8 nM
[14]
  metal exchange rates or displaced substrate rates: 83%
  substrates bound to YxeB except DFO: 0.166 nmol/mL sample
[15]
  metal exchange rates or displaced substrate rates: 86%
  substrates bound to YxeB except DFO: 0.172 nmol/mL sample
YxeB-S142-6×His [9]
  Kd: 29.1 nM

## CC(=O)N(O)CCC[C@@H]1NC(=O)CNC(=O)CNC(=O)CNC(=O)[C@H](CCCN(O)C(C)=O)NC(=O)[C@H](CCCN(O)C(C)=O)NC1=O.[Fe+3] [Fch, ferrichrome] (cyclo(GGG[Orn(N5-OH,N5-Ac)][Orn(N5-OH,N5-Ac)][Orn(N5-OH,N5-Ac)]))
YxeB-L142-6×His [4]; [18]
  Kd: 43 nM
YxeB-S142-6×His [1]; [18]
  Kd: 29.3 nM
[5]; RP-HPLC, 0.2 nmol/mL Fch added, 40 min
  Fch bound to YxeB (displacement): 0.037 nmol/mL sample
[5]; RP-HPLC, 40 min
  metal exchange rate (FO formed): 0%
[5]; RP-HPLC
  FO bound to YxeB (iron transferred to DFO): 0 nmol/mL sample
[5]; displacement mechanism, 0.2 μM Fch, 40 min
  amount of Fch bound to the protein: 0.037 µM
YxeB-S142-6×His [2]
  binding assay (HPLC): bound ^d
[10]
  pFe^III: 25.2
YxeB-L142-6×His [3]
  binding assay (HPLC): bound ^d

## O=C([O-])CN(CCN(CC(=O)[O-])CC(=O)[O-])CC(=O)[O-].[Fe+3] [Fe-EDTA]
[5]; RP-HPLC, 40 min
  metal exchange rate (FO formed): ≤ 1%
[5]; RP-HPLC
  FO bound to YxeB (iron transferred to DFO): 0.003 nmol/mL sample
[10]
  pFe^III: 23.4

## O=C(N[C@H]1COC(=O)[C@@H](NC(=O)c2cccc([O-])c2[O-])COC(=O)[C@@H](NC(=O)c2cccc([O-])c2[O-])COC1=O)c1cccc([O-])c1[O-].[Fe+3] [Fe-Ent, Fe-enterobactin]
[5]; RP-HPLC, 40 min
  metal exchange rate (FO formed): ≤ 5%
[10]
  pFe^III: 34.3

## CC(=O)N(O)CCCCCNC(=O)CCC(=O)N(O)CCCCCNC(=O)CCC(=O)N(O)CCCCCN.[Ga+3] [Ga-DFO]
YxeB-L142-6×His [4]; [17]
  Kd: 59.2 nM
YxeB-S142-6×His [1]; [17]
  Kd: 44.6 nM
YxeB-S142-6×His [2]
  binding assay (HPLC): bound ^d
[12]
  metal (Ga, Fe, Cr) contained in the YxeB complexes: > 0.15 nmol/mL reaction solution
  amounts of metal transferred after 5 min incubation: 0.14–0.18 nmol/mL reaction solution
  Ga and Fe transferred to the DFO:YxeB complex: > 70%
[14]
  metal exchange rates or displaced substrate rates: 83%
  substrates bound to YxeB except DFO: 0.165 nmol/mL sample
[15]
  metal exchange rates or displaced substrate rates: 78%
  substrates bound to YxeB except DFO: 0.155 nmol/mL sample
YxeB-L142-6×His [3]
  binding assay (HPLC): bound ^d
[16]
  Ga or Cr in the cells (import): contained Ga or Cr in the cells

## C=CC1=C(C)c2cc3[n-]c(cc4[n-]c(cc5nc(cc1n2)C(C)=C5C=C)c(C)c4CCC(=O)O)c(CCC(=O)O)c3C.O.[Fe+2] [hematin]
[5]; RP-HPLC, 40 min
  metal exchange rate (FO formed): ≤ 1%
[5]; RP-HPLC
  FO bound to YxeB (iron transferred to DFO): 0.003 nmol/mL sample

## ferric citrate [Fe-Cit]
[5]; RP-HPLC, 40 min
  metal exchange rate (FO formed): 45%
[5]; RP-HPLC
  FO bound to YxeB (iron transferred to DFO): 0.089 nmol/mL sample
